Compounds with a hit are over-represented: about 1.5% of the library has one in this group of screens.
NR2E3 ag-1: inhibitors of NR2E3-RetCOR corepressor binding, primary screen, NR2E3 agonist project, biochemical, TR-FRET, GST-NR2E3, biotin-RetCOR; 1536-well; Photoreceptor-specific nuclear receptor (Homo sapiens), Q9Y5X4; AID 2300, 2010; 0.12% of 320,000 active; inhibition of corepressor binding, % at 4.78 µM;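 active = percent inhibition above the cutoff of mean plus 3 SD of all tested compounds, set per screening campaign, cut at about 20% in these data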
Target sequence (Q9Y5X4 whole entry, looked up): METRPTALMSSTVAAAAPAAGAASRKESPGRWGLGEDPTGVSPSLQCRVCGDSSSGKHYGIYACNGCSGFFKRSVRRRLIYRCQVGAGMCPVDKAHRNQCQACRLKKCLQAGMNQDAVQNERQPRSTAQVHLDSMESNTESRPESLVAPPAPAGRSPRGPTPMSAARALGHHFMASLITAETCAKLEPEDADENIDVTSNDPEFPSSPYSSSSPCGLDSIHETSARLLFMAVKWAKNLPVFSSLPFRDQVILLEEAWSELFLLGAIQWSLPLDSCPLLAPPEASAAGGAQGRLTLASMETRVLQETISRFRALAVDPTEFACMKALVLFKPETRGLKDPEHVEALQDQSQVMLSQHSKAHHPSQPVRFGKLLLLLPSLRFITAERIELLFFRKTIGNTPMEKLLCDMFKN
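System: GST-tagged NR2E3 plus biotinylated RetCOR corepressor; Amount: 1.35 nM GST-tagged NR2E3 final; Dosing: single nominal compound dose of 4.8 µM; Schedule: 5 h incubation at 4 °C; Technique: TR-FRET with europium anti-GST and streptavidin-D2, 340 nm excitation; Controls: biotin wells as high control, 0.6% DMSO wells as low control.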
GalR3 antag: GalR3 antagonists in HEK293 cells, primary screen, cell-based, fluorescence readout. Galanin receptor type 3 (Homo sapiens), O60755. 0.44% of 360,000 active. inhibition, % at 3 µM. HEK293 GalR3-CNG cAMP membrane potential fluorescence; galR3 body fused to GalR1 C-terminus;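 active = inhibition above the screen-wide average plus 3 SD, cut at about 13% in these data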;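 note: forskolin and galanin both at EC90 stimulate the cells; cAMP rise reported by CNG channel membrane potential dye signal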
697 NFkB inh: inhibitors of PMA/ionomycin-induced NF-kB reporter, 697 cells, primary screen, B-cell NF-kB inhibitor project, cell-based, luminescence, uHTS. 697 B-cell NF-kB luciferase reporter, 16 h. inhibition, % at 4 µM. 0.33% of 330,000 active. AID 435022, 2010; in the data active = inhibition above about 35%
Jurkat NFkB inh: inhibitors of induced NF-kB luciferase reporter, primary screen, TCR NF-kB activation inhibitor project, cell-based, luminescence, uHTS | Jurkat, PMA/ionomycin-induced NF-kB luciferase reporter | inhibition, % at 4 µM | 0.53% of 330,000 active; in the data active = inhibition above about 50%
JMJD2C inh: inhibitors of GASC-1 histone demethylase, primary screen, biochemical, fluorescence, DELFIA europium. Lysine-specific demethylase 4C (Homo sapiens), Q9H3R0. GST-JMJD2C(1-420) H3K9me3 demethylation. inhibition, % at 2.35 µM. 0.069% of 330,000 active;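 active = more than half of a compound's replicate wells show inhibition beyond 50%, single wells judged on their own value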;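 note: signal counts dimethyl H3K9 product captured on neutravidin plate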
NR2E3 ag-2: NR2E3 agonists in two-hybrid cells, primary screen, cell-based, luminescence, CHO-S, Gal4-NCOR/VP16-NR2E3; 0.35% of 360,000 active; inhibition of corepressor binding, % at 3.98 µM; luciferase; AID 602229, 2012;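 active = inhibition above the mean of all tested compounds plus 3 SD, cut at about 70% in these data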;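 note: higher means lower luciferase signal from less NR2E3 corepressor binding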
Jurkat NFkB conf: PMA/ionomycin-induced NF-kB reporter inhibitors, Jurkat retest, confirmation, T-cell NF-kB inhibitor project, cell-based, luminescence, single concentration; shares compounds with Jurkat NFkB inh; Jurkat NF-kB luciferase, 16 h; inhibition, % at 4 µM; 27% of 2,700 active; AID 435020, 2010;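 active = inhibition reaching about 45% at 4 µM in either replicate, limit read from the data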
Hits are given with their value; . = inactive; / = no result shown.

SMILES	NR2E3 ag-1	GalR3 antag	697 NFkB inh	Jurkat NFkB inh	JMJD2C inh	NR2E3 ag-2	Jurkat NFkB conf
COc1ccc(CC2(CO)CCN(Cc3cnn(-c4ccccc4)c3)CC2)cc1	.	.	.	.	.	.	/
O=C(NC(=S)Nc1ccccn1)c1ccc([N+](=O)[O-])cc1	.	.	.	.	.	.	/
Cc1ccc(COc2ccccc2-c2cc(C(=O)N/N=C/c3cccnc3)[nH]n2)cc1	.	.	.	53	.	.	.
O=C(Oc1ccc(-c2cnc3ccccc3n2)cc1)c1ccco1	.	.	.	.	.	.	.
CCN1C(=O)[C@@H]2[C@@H](c3ccc(-c4ccc(F)cc4)c(OC)c3)N3CCCC[C@@]3(C(=O)OC)[C@@H]2C1=O	.	.	.	.	.	.	/
COc1ccc(-c2nnc(SCC(=O)Nc3ccccc3OC)o2)cc1	.	.	.	.	.	.	.
COc1ccc(/C=N/Nc2ncc(-c3ccccc3)cn2)c(OC)c1	.	.	.	.	.	.	/
CC12CCC(O)CC1=CCC1C2CCC2(C)c3[nH]ncc3CC12 (stereo not drawn)	/	.	/	/	/	.	/
Cc1[nH]c2ccccc2c1/C=N/NC(=O)c1cccs1	.	.	.	.	.	.	/
CCOc1cc(-c2cc(-c3ccc(C)cc3)nc(N)c2C#N)ccc1O	.	.	.	51	.	.	.
CC(=O)c1ccc(N2CCN(S(=O)(=O)c3ccc4c(c3)CC(C)N4C(=O)C3CC3)CC2)cc1 (stereo not drawn)	.	.	.	58	.	.	.
O=C(CCc1ccccc1)NCC(c1ccco1)N1CCc2ccccc21 (stereo not drawn)	.	.	.	59	.	.	.
Cc1cccc(N2CCN(C(=O)COc3cc4oc(=O)cc(C)c4cc3Cl)CC2)c1C	.	.	.	54	.	.	.
CCOC(=O)c1ccc(-c2c(-c3ccc(OC)cc3)oc(=O)c3cc(OC)c(OC)cc23)cc1F	.	.	.	.	.	.	/
CCN(CC)CCNC(=O)c1ccc2c(c1NCCO)C(=O)c1ccccc1C2=O	.	.	.	86	.	.	47
CCc1ccc(OCC(=O)N2CC(C(N)=O)Oc3ccccc32)cc1 (stereo not drawn)	.	.	.	.	.	.	/
O=Cc1cc2ccccc2nc1SCc1ccc(Cl)c(Cl)c1	.	.	.	57	.	.	.
Cc1ccc(CCNC(=O)CCCn2nc(C)c3c(C)n(-c4ccc(C)cc4)nc3c2=O)cc1	.	.	.	.	.	.	/
Nc1ccc(N2CCCCC2)c(S(=O)(=O)Nc2ccccc2Cl)c1	.	.	.	.	.	.	/
CC(C)N1CCC(=NNc2ccc(S(=O)(=O)N3CCOCC3)cc2[N+](=O)[O-])CC1	.	.	.	.	.	.	/
CCCN1CCC(=NNc2ccc(S(=O)(=O)N3CCOCC3)cc2[N+](=O)[O-])CC1	.	.	.	64	.	.	.
C/C(=N\NC(=O)C(C)Oc1ccc([N+](=O)[O-])cc1)c1ccccn1 (stereo not drawn)	.	.	.	61	.	.	.
CCN1C/C(=C/c2cccc([N+](=O)[O-])c2)C(=O)/C(=C/c2cccc([N+](=O)[O-])c2)C1	.	.	/	/	.	.	/
O=C(NC1CCCCC1)c1ccc(-c2ccccc2[N+](=O)[O-])o1	.	.	.	.	.	.	.
Cc1cc(C)nc(S/C=C/C(=O)c2ccc(F)cc2)n1	.	/	.	70	.	/	.
SMILES	NR2E3 ag-1	GalR3 antag	697 NFkB inh	Jurkat NFkB inh	JMJD2C inh	NR2E3 ag-2	Jurkat NFkB conf
COc1ccc(OCc2nc3ccccc3n2C(C)C)cc1	.	.	.	.	.	.	/
COc1ccc(NC(=O)COC(=O)c2ccc(OC)c(S(=O)(=O)N3CCCC3)c2)cc1OC	.	.	.	.	.	.	/
COc1ccccc1NC(=O)COC(=O)Cn1cnc2c1c(=O)n(C)c(=O)n2C	/	.	.	60	.	.	.
CN(C)c1ccc(/C=N/n2ncc3ccccc32)cc1	.	/	.	.	.	.	.
Clc1ccc(/C=C/c2ncc3ccccn23)cc1	.	.	.	.	.	.	/
COc1ccc(/C=N/Nc2cc(C)nc3ccc(OC)cc23)c(OC)c1	.	.	.	77	.	.	.
CCOC(=O)Cn1c2c(c(=N)c3ccccc31)CCC2	.	.	.	.	.	.	/
CCOC(=O)c1[nH]c(C)c(C(=O)Nc2cc(OC)ccc2OC)c1C	.	.	.	70	.	.	.
O=C(Nc1ccc([N+](=O)[O-])cc1)Nc1ccon1	.	.	.	63	.	.	.
Cc1ccc(C)c(NC(=O)C(Sc2nc3ccccc3c(=O)n2CC(C)C)c2ccccc2)c1 (stereo not drawn)	.	.	.	65	.	.	.
Cc1cccc(C)c1NC(=O)[C@@]1(CC(=O)O)CC(/C=C/c2ccccc2)=NO1	/	.	/	/	.	.	/
O=C(Nc1ccc(Cl)cn1)c1cc2ccccc2o1	.	.	.	.	.	.	.
COc1ccc(OC)c(Nc2cc(C)nc3ccc(C)cc23)c1	.	.	.	62	.	.	.
O=C(OCCN1C(=O)c2cccc3c(N4CCOCC4)ccc(c23)C1=O)c1ccc(Cl)cc1	.	.	.	64	.	.	.
Cc1cc2nc(C(C)(C)C)c(Cc3cccc(F)c3)n2c(C)c1Br	/	.	/	/	/	.	/
O=C(/C=C\Nc1cccc(F)c1)c1cccs1	.	.	.	.	.	.	.
CC(=O)c1ccc(Nc2cc(C)nc3c(C)cccc23)cc1	.	.	.	56	.	.	.
COC(=O)c1cc(S(=O)(=O)N2CCOCC2)c(Cl)cc1N1CCOCC1	.	.	.	.	.	.	/
COc1ccc(Cl)c(-c2cc(C(=O)Nc3ccccc3)[nH]n2)c1	/	.	/	/	/	.	/
O=C(N[C@H](Cc1ccccc1)C(=O)N1CCN(Cc2ccccn2)CC1)[C@H]1O[C@@H](n2ccc(=O)[nH]c2=O)[C@H](O)[C@@H]1O	/	.	/	/	/	/	/
O=c1[nH]cnc2c1ncn2C1OC(CO)C(O)C1O (stereo not drawn)	/	.	/	/	/	.	/
